pIC50: −log10 of the molar value. The source made the active and inactive calls. The rule behind the calls is not given here.
How the values were obtained:
K562 = assay: Antiproliferative activity against human K562 cells after 72 hrs by CCK8 assay; type: functional, cell-based; conditions: Homo sapiens, K562, 72 h
MOLT-4 = assay: Antiproliferative activity against human MOLT4 cells after 72 hrs by CCK8 assay; type: functional, cell-based; conditions: Homo sapiens, MOLT-4, 72 h
Bel-7402 = assay: Antiproliferative activity against human Bel7402 cells after 72 hrs by CCK8 assay; type: functional, cell-based; conditions: Bel-7402, 72 h
U-937 = assay: Antiproliferative activity against human U937 cells after 72 hrs by CCK8 assay; type: functional, cell-based; conditions: Homo sapiens, U-937, 72 h
Huh-7 = assay: Antiproliferative activity against human HuH7 cells after 72 hrs by CCK8 assay; type: functional, cell-based; conditions: Huh-7, 72 h
MCF7 = assay: Antiproliferative activity against human MCF7 cells after 72 hrs by CCK8 assay; type: functional, cell-based; conditions: Homo sapiens, MCF7, 72 h
SK-BR-3 = assay: Antiproliferative activity against human SK-BR-3 cells after 72 hrs by CCK8 assay; type: functional, cell-based; conditions: SK-BR-3, 72 h
DU-145 = assay: Antiproliferative activity against human DU145 cells after 72 hrs by CCK8 assay; type: functional, cell-based; conditions: Homo sapiens, DU-145, 72 h
NCI-N87 = assay: Antiproliferative activity against human NCI-N87 cells after 72 hrs by CCK8 assay; type: functional, cell-based; conditions: Homo sapiens, NCI-N87, 72 h
SGC-7901 = assay: Antiproliferative activity against human SGC7901 cells after 72 hrs by CCK8 assay; type: functional, cell-based; conditions: SGC-7901, 72 h
BGC-823 = assay: Antiproliferative activity against human BGC823 cells after 72 hrs by CCK8 assay; type: functional, cell-based; conditions: Homo sapiens, BGC-823, 72 h
HT-1080 = assay: Antiproliferative activity against human HT1080 cells after 72 hrs by CCK8 assay; type: functional, cell-based; conditions: HT-1080, 72 h
A-431 = assay: Antiproliferative activity against human A431 cells after 72 hrs by CCK8 assay; type: functional, cell-based; conditions: Homo sapiens, A-431, 72 h
A549 = assay: Antiproliferative activity against human A549 cells after 72 hrs by CCK8 assay; type: functional, cell-based; conditions: Homo sapiens, A549, 72 h
PANC-1 = assay: Antiproliferative activity against human PANC1 cells after 72 hrs by CCK8 assay; type: functional, cell-based; conditions: Homo sapiens, PANC-1, 72 h
HeLa = assay: Antiproliferative activity against human HeLa cells after 72 hrs by CCK8 assay; type: functional, cell-based; conditions: Homo sapiens, HeLa, 72 h
[1] = Inhibition of PI3K p110alpha/p85 (unknown origin) using PIP2/ATP as substrate after 1 hr by kinase glo luminescent assay; set-up: species or system Homo sapiens
Method in brief: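 PI3K p110α activity read by Kinase-Glo Plus luminescence. IC50 is the mean of triplicate measurements.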

HL-60 = assay: Antiproliferative activity against human HL60 cells after 72 hrs by CCK8 assay; type: functional, cell-based; conditions: HL-60, 72 h
MDA-MB-231 = assay: Antiproliferative activity against human MDA-MB-231 cells by WST8 assay; type: functional, cell-based
PC-3 = assay: Antiproliferative activity against human PC3 cells after 72 hrs by CCK8 assay; type: functional, cell-based; conditions: PC-3, 72 h
Homo sapiens = organism: Homo sapiens; assay: Inhibition of PI3K in human U937 cells assessed as suppression of AKT phosphorylation at S473 after 24 hrs by Western blot analysis; type: cell-based

Row | SMILES | pIC50 (K562) | pIC50 (MOLT-4) | pIC50 (U-937) | pIC50 (MCF7) | pIC50 (SK-BR-3) | pIC50 (DU-145) | pIC50 (BGC-823) | pIC50 (A-431) | pIC50 (A549) | pIC50 (PANC-1) | pIC50 (HeLa) | pIC50 [1] | pIC50 (NCI-N87) | also measured
1 | CC(/C=C/C(=O)NO)=C\[C@@H](C)C(=O)c1ccc(N(C)C)cc1 [TRICHOSTATIN] | 6.92 | 7.70 | 7.40 | 7.15 | 7.30 | 7.22 | 7.15 | 6.74 | 7.30 | 7.00 | 7.05 |  | 7.22 | pIC50 (Bel-7402): 7.00; pIC50 (Huh-7): 7.22; pIC50 (SGC-7901): 7.52; pIC50 (HT-1080): 7.10
2 | C[C@@H]1CN(c2nc(-c3cnc(N)cc3C(F)(F)F)nc(N3C[C@@H](C)O[C@@H](C)C3)n2)C[C@H](C)O1 |  |  |  |  |  |  |  |  |  |  |  | < 5.00 |  | 
3 | C[C@@H]1CN(c2cc(-c3cnc(N)cc3C(F)(F)F)nc(N3C[C@@H](C)O[C@@H](C)C3)n2)C[C@H](C)O1 |  |  |  |  |  |  |  |  |  |  |  | < 5.00 |  | 
4 | Nc1cc(C(F)(F)F)c(-c2nc(N3CCOCC3)nc(N3C[C@@H]4OCCO[C@H]4C3)n2)cn1 | 4.61 | 5.68 | 5.26 | 5.03 | 5.44 | 5.97 |  | 4.49 | 5.02 | 5.12 | < 4.00 | 7.42 | 5.56 | pIC50 (HL-60): 5.31; pIC50 (MDA-MB-231): 4.92; pIC50 (PC-3): 5.20
5 | Oc1cccc(-c2nc(N3CCOCC3)c3oc4ncccc4c3n2)c1 [PI-103] |  |  |  |  |  |  |  |  |  |  |  | 8.13 |  | 
6 | C[C@@H]1CN(c2cc(-c3cnc(N)cc3C(F)(F)F)nc(N3C[C@@H]4OCCO[C@@H]4C3)n2)C[C@H](C)O1 |  |  |  |  |  |  |  |  |  |  |  | 5.24 |  | 
7 | Nc1cc(C(F)(F)F)c(-c2cc(N3CCOCC3)nc(N3C[C@@H]4OCCO[C@H]4C3)n2)cn1 (racemic) |  |  |  |  |  |  |  |  |  |  |  |  |  | inhibition (Homo sapiens): Active
8 | Nc1cc(C(F)(F)F)c(-c2cc(N3CCOCC3)nc(N3C[C@H]4OCCO[C@@H]4C3)n2)cn1 | 5.20 | 5.71 | 5.47 | 5.13 | 5.46 | 4.82 | 5.18 |  | 5.19 |  | 5.12 | 7.21 |  | 

The next lines start with results.

Row | pIC50 (K562) | pIC50 (MOLT-4) | pIC50 (U-937) | pIC50 (MCF7) | pIC50 (SK-BR-3) | pIC50 (DU-145) | pIC50 (BGC-823) | pIC50 (A-431) | pIC50 (A549) | pIC50 (PANC-1) | pIC50 (HeLa) | pIC50 [1] | SMILES | pIC50 (NCI-N87) | also measured
9 | 5.57 | 6.38 | 6.24 | 5.85 |  | 5.85 | 5.85 | 5.64 | 5.72 | 5.86 | 5.74 | 7.04 | C[C@@H]1CN(c2nc(-c3cnc(N)cc3C(F)(F)F)cc(N3CCOCC3)n2)C[C@H](C)O1 | 6.28 | pIC50 (Bel-7402): 5.79; pIC50 (Huh-7): 5.92; pIC50 (SGC-7901): 5.91; pIC50 (HT-1080): 5.70
10 | 5.44 | 5.95 | 5.70 | 5.36 | 5.80 | 5.18 | 5.44 |  | 5.53 |  | 5.39 | 7.64 | CS(=O)(=O)N1CCN(c2nc(-c3cnc(N)cc3C(F)(F)F)cc(N3CCOCC3)n2)CC1 |  | 
11 |  |  |  |  |  |  |  |  |  |  |  | 6.25 | Nc1cc(C(F)(F)F)c(-c2cc(N3CCOCC3)nc(NCCN3CCOCC3)n2)cn1 |  | 
12 | 4.95 | 5.95 | 5.62 | 5.30 | 5.79 | 5.17 |  | 5.23 | 5.26 | 5.63 | < 4.00 | 7.51 | CS(=O)(=O)N1CCN(c2ccc(Nc3nc(-c4cnc(N)cc4C(F)(F)F)cc(N4CCOCC4)n3)cc2)CC1 | 5.89 | pIC50 (HL-60): 6.03; pIC50 (MDA-MB-231): 5.27; pIC50 (PC-3): 5.13
13 | 5.06 | 5.75 | 5.46 | 5.03 | 5.57 | < 5.00 | 5.08 |  | 5.11 |  | 5.16 | 7.59 | Nc1cc(C(F)(F)F)c(-c2cc(N3CCOCC3)nc(Nc3ccc(N4CCOCC4)cc3)n2)cn1 |  | 
